Reference: ChEMBL document CHEMBL1138123, “Design, synthesis, and biological evaluation of pyrrolo[2,1-c][1,4]benzodiazepine and indole conjugates as anticancer agents” (2006)
Activity calls are given as the source filed them. The calls are words filed in the database; no cut-off is given here.

What was measured:
A2058 [1] = test: Accumulation of A2058 cells in G1 phase as a measure for cell cycle arrest at 2 uM; format: functional, Homo sapiens
In short: (§1)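 Human melanoma A2058 cells exposed to graded concentrations (0–4 μM) for 24 h, DMSO as control. Cells collected by trypsinization, fixed in ice-cold 70% ethanol 30 min, treated with 1 mg/mL RNase A at 37 °C 30 min, then stained with propidium iodide/citrate/Triton X-100 at room temperature 30 min in the dark. DNA content of 10 000 events read by flow cytometry; G1, S and G2/M fractions gated from histograms.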

A2058 [2] = test: Accumulation of A2058 cells in G2/M phase as a measure for cell cycle arrest at 4 uM; format: functional, Homo sapiens; in short: as §1
A2058 [3] = test: Accumulation of A2058 cells in G1 phase as a measure for cell cycle arrest at 4 uM; format: functional, Homo sapiens; in short: as §1
A2058 [4] = test: Apoptotic effect on A2058 cells by propidium iodide staining and Annexin V-FITC conjugate at 2 uM; format: functional, cell-based; conditions: Homo sapiens
In short: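 A2058 cells given graded concentrations for 24 h, then 10^6 cells per sample labelled with annexin V–FITC together with propidium iodide and analysed by two-parameter flow cytometry. Percentage of annexin V-positive cells reported per concentration.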

Nucleic Acid = test: Inhibition of cleavage activity of restriction endonuclease BamH1; format: nucleic-acid assay
In short: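 pBR322 plasmid DNA (0.5 μg) preincubated with compound at 5 μM in restriction buffer pH 7.5 plus BSA 0.1 mg/mL, 37 °C for 1 h. Excess BamHI (20 units) then added, 37 °C for a further 1 h, stopped at 65 °C for 20 min. Products run on 1.0% agarose in TAE at 100 V for 2 h and stained with ethidium bromide. Supercoiled/open-circular and fully linearized DNA run as controls.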

A2058 [5] = test: Accumulation of A2058 cells in S phase as a measure for cell cycle arrest at 1 uM; format: functional, Homo sapiens; in short: as §1
A2058 [6] = test: Accumulation of A2058 cells in G1 phase as a measure for cell cycle arrest at 1 uM; format: functional, Homo sapiens; in short: as §1
A2058 [7] = test: Accumulation of A2058 cells in G2/M phase as a measure for cell cycle arrest at 1 uM; format: functional, Homo sapiens; in short: as §1
A2058 [8] = test: Accumulation of A2058 cells in G2/M phase as a measure for cell cycle arrest at 2 uM; format: functional, Homo sapiens; in short: as §1
A2058 [9] = test: Accumulation of A2058 cells in S phase as a measure for cell cycle arrest at 4 uM; format: functional, Homo sapiens; in short: as §1
A2058 [10] = test: Accumulation of A2058 cells in S phase as a measure for cell cycle arrest at 2 uM; format: functional, Homo sapiens; in short: as §1
A2058 [11] = test: Apoptotic effect on A2058 cells by measuring hypodiploid DNA content after 18 hrs exposure to 5 uM; format: functional, Homo sapiens
In short: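 A2058 human melanoma cells kept at 37 °C in 5% CO2 and passaged with 5 mM EDTA. Exposed to agent at 5 μM for 18 h, trypsinized, fixed 30 min in ice-cold 70% ethanol, and treated with RNase A (1 mg/mL) at 37 °C for 30 min. Stained with PI for 30 min at room temperature in the dark. DNA content read by flow cytometry on 10 000 events, reported as the percentage of cells in the sub-G1 region.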

UACC-62 = test: Antiproliferative activity against UACC62 melanoma cancer cells; format: functional; conditions: Homo sapiens
SN12C = test: Antiproliferative activity against SN12C Renal cancer cells; format: functional; conditions: Homo sapiens
M14 = test: Antiproliferative activity against M14 melanoma cancer cells; format: functional; conditions: Homo sapiens
RXF 393 = test: Antiproliferative activity against RXF393 Renal cancer cells; format: functional; conditions: Homo sapiens
SF-268 = test: Antiproliferative activity against SF268 CNS cancer cells; format: functional; conditions: Homo sapiens

Row | Activity (Nucleic Acid) | SMILES | Activity (A2058 [11]) [%] | GI50 (UACC-62) [µM] | GI50 (SN12C) [µM] | GI50 (M14) [µM] | other results
1 | Active | COc1cc2c(cc1OCCCCCCNC(=O)c1cc3ccccc3[nH]1)N=C[C@@H]1CCCN1C2=O | 50.6 |  |  |  | Activity (A2058 [1]): 25.7%; Activity (A2058 [2]): 12.5%; Activity (A2058 [3]): 29.2%; Activity (A2058 [4]): Active; Activity (A2058 [5]): 15.2%; Activity (A2058 [6]): 41.1%; Activity (A2058 [7]): 42.5%; Activity (A2058 [8]): 47.7%; Activity (A2058 [9]): 42.8%; Activity (A2058 [10]): 25.2%
2 |  | COc1cc2c(cc1O)N=C[C@@H]1CCCN1C2=O | 45 |  |  |  | 
3 |  | COc1cc2c(cc1OCCCCCNC(=O)c1cc3ccccc3[nH]1)N=C[C@@H]1CCCN1C2=O | 2.9 |  |  |  | 
4 | Active | COc1cc2c(cc1OCCCCNC(=O)c1cc3ccccc3[nH]1)N=C[C@@H]1CCCN1C2=O | 46.8 |  |  |  | 
5 |  | COc1cc2c(cc1OC(=O)c1cc3ccccc3[nH]1)N=C[C@@H]1CCCN1C2=O | 38.5 | 0.29 | 0.21 | 0.162 | 

Row | SMILES | Activity (Nucleic Acid) | Activity (A2058 [11]) [%] | GI50 (UACC-62) [µM] | GI50 (SN12C) [µM] | GI50 (M14) [µM] | other results
6 | COc1cc2c(cc1OCCCNC(=O)c1cc3ccccc3[nH]1)N=C[C@@H]1CCCN1C2=O | Active | 46.8 | 0.203 | 0.41 | 0.173 | GI50 (RXF 393): 0.025 µM; GI50 (SF-268): 0.027 µM
